High-throughput results: PubChem, several laboratories
RAD54 inh: RAD54 (human) branch migration inhibition; Q92698; RAD54 Holliday junction branch migration, FAM/BHQ fluorescence; inhibition, % at 10.4 µM; hit rate 0.14% among 360,000; AID 602329;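 active = mean normalized replicate activity at least 40 and at least half of replicates scoring 40 or more; inconclusive = only one of the two criteria met; inactive = mean below 40 and under half of replicates reaching 40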;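 also: inhibitors cause a drop in the FAM fluorescence signal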
Neddyl block: cullin neddylation inhibition | P61081+Q13564 | TR-FRET cullin neddylation, biochemical | calls only at 25 µM | hit rate 0.58% among 360,000; in the data active = inhibition above about 36%
Target sequence (P61081 whole entry, looked up): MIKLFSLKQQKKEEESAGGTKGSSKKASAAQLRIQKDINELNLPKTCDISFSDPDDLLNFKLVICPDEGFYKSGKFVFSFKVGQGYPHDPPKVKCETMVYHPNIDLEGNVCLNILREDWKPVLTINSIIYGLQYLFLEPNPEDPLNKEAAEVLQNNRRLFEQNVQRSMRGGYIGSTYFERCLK
Target sequence (Q13564 whole entry, looked up): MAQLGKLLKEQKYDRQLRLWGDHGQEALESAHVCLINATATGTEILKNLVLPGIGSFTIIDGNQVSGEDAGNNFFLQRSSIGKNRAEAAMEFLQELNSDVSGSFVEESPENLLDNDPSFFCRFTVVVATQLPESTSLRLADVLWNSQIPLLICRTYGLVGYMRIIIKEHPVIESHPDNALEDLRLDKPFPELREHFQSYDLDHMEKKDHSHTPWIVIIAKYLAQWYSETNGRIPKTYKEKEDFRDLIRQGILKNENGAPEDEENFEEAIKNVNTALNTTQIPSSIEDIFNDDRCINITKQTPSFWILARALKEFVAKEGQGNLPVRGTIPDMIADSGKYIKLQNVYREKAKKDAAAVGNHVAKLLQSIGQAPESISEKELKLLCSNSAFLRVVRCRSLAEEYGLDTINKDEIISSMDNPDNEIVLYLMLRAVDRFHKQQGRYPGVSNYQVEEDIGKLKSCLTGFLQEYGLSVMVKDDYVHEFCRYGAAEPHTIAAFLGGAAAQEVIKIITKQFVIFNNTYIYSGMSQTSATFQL
FID counter: counter-screen for HCV NS3 helicase inhibitors: DNA intercalator displacement; inhibition, % at 7.9 µM; hit rate 0.17% among 290,000; DNA fluorescent intercalator displacement, fluorescence; AID 1845; in the data active = inhibition above about 37%;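 also: higher means more ethidium bromide displaced from hairpin DNA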
Apaf-1 inh: human Apaf-1 inhibition; O14727; reconstituted apoptosome caspase-3 activity, DEVD-Rh110 fluorescence; inhibition, % at 20 µM; hit rate 0.71% among 330,000; active = inhibition of at least 40% at 20 µM
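Assay system: Apoptosome proteins | Medium: pH 7.5 Hepes buffer with CHAPS, BSA, DTT | Also added: Cytochrome c and DEVD-Rh110 substrate | Times: 30 min plus 50 min, RT | Detection: Rhodamine 110 fluorescence at Ex 480/Em 540 nm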
UBC13 inh: inhibitors of human UBC13 polyubiquitin chain formation. AID 485273. TR-FRET. P61088. inhibition, % at 20 µM. hit rate 0.47% among 330,000; in the data active = inhibition above about 45%, passing the limit was not always enough; inconclusive = no clear call, values can overlap the other calls
RAD52 inh: RAD52 (human) annealing inhibition; P43351; recombinant RAD52 DNA annealing, FRET fluorescence; inhibition, % at 18.7 µM; hit rate 0.46% among 360,000; AID 651710;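 active = every replicate showing at least 50% inhibition; inconclusive = mean inhibition at least 50% but not in every replicate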
Casp3 UBC13 ctr: inhibits human caspase-3 in UBC13 counter-screen. hit rate 4% among 1,400. inhibition, % at 20 µM. Recombinant caspase-3, Caspase-Glo 3/7 luminescence, 60 min. shares compounds with UBC13 inh;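 active = mean inhibition across replicates above about 26%, limit read from the data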
UBC13 confirm: human UBC13 polyubiquitin inhibition, confirmed. inhibition, % at 10 µM. hit rate 68% among 1,400. shares compounds with UBC13 inh. UBC13 polyubiquitination, TR-FRET, biochemical; in the data active = inhibition above about 45%; inconclusive = no clear call, values can overlap the other calls
Apaf-1 inh conf: confirmation of Apaf-1 inhibitors. hit rate 25% among 1,800. AID 504614. shares compounds with Apaf-1 inh. inhibition, % at 20 µM. reconstituted apoptosome, caspase-3 DEVD-Rh110 fluorescence;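 active = mean inhibition of at least 40% at 20 µM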
Rh110 interf inh: counter-screen for Apaf-1 inhibitors: fluorescence interference; shares compounds with Apaf-1 inh; Rh110 fluorescence interference, quenched caspase reaction; activation (fluorescence interference), % at 20 µM; 1,800 tested, under 10 active;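 active = signal rise of 40% or more at 20 µM, treated as a fluorescence artifact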
Apaf1 inh interf: shows fluorescence interference in the Apaf-1 inhibitor assay format; shares compounds with Apaf-1 inh; fluorescence interference counterscreen, Apaf-1 assay format; IC50, µM; 460 tested, under 10 active; call rule not given here
A number is an active result; 0 = inactive; ? = inconclusive; - = no result shown. A selection: hits, their analogues and other compounds. The true share with any hit is near 1.6%.

SMILES	RAD54 inh	Neddyl block	FID counter	Apaf-1 inh	UBC13 inh	RAD52 inh	Casp3 UBC13 ctr	UBC13 confirm	Apaf-1 inh conf	Rh110 interf inh	others
C[C@@H]1CN([C@H](C)CO)C(=O)c2cc(C#CC(C)(C)O)cnc2O[C@H]1CN(C)C(=O)C1CCOCC1	0	-	-	-	-	0	-	-	-	-
CC(C)C[C@@H]1CN=C(N)N1C[C@@H]1CCCN1C[C@@H](C(C)C)N1C[C@@H](Cc2ccccc2)N(CCCC2CCCC2)C1=N	0	0	-	55	78	0	0	76	0	0
CCN(CC)CCOC(=O)c1ccc(N/C=C(/C#N)c2nc(-c3ccc4c(c3)OCO4)cs2)cc1	0	0	0	60	108	0	0	132	63	0	Apaf1 inh interf=0
CC[C@@H](C)[C@@H]1CN([C@@H](C)CN2CCC[C@H]2CN2C(N)=NC[C@@H]2Cc2ccccc2)C(=N)N1CCc1ccc(Cl)c(Cl)c1	0	0	-	71	76	-	0	70	0	0
COC(=O)C1=C(C)N(Cc2ccccc2)C(=NCc2cccc(C(F)(F)F)c2)N[C@H]1c1cccc(C(F)(F)F)c1	0	0	-	74	90	-	0	94	0	0
COc1ccc(CCNC(=O)c2cc(C3CC3)nc3c2cnn3C(C)C)cc1OC	0	0	-	0	0	0	-	-	-	-
COc1ccc(NC(=O)c2cc(-c3ccccn3)nc3ccccc23)c(OC)c1	0	0	-	0	0	0	-	-	-	-
COC(=O)C1=C(C)N(CC2CC2)C(=NCc2cccc(C(F)(F)F)c2)N[C@H]1c1ccccc1	0	0	-	57	66	-	0	75	0	0
CC[C@@H](C)[C@@H]1CN([C@@H](CN2CCC[C@H]2CN2C(N)=NC[C@H]2C(C)C)C(C)C)C(=N)N1CCc1ccc(Cl)c(Cl)c1	0	0	-	51	75	-	0	61	0	0
NC1=NC[C@H](c2ccccc2)N1CCc1cc(C(F)(F)F)cc(C(F)(F)F)c1	0	0	-	54	80	0	0	53	0	0
C[C@H](NC(=O)C[C@H]1CC[C@H](NS(=O)(=O)c2cccc(F)c2)[C@H](CO)O1)c1ccccc1	0	-	-	-	-	0	-	-	-	-
COc1ccc2sc(-c3ccccc3OC)c(-c3ccc(OCCN4CCOCC4)cc3)c2c1	0	0	-	0	-	-	-	-	-	-
CC(=O)N1[C@H](C(=O)N[C@@H](C)c2ccccc2)[C@@H](CO)[C@@H]2Cn3c(cccc3=O)[C@@H]21	0	-	-	-	-	0	-	-	-	-
CCCCCc1ccc(OCCCC[n+]2ccccc2)c(CCCCC)c1	-	0	0	59	59	-	0	84	0	0
CCC(C)(C)c1ccc(OCCCC[n+]2ccccc2)c(C(C)(C)CC)c1	-	0	0	51	66	0	0	98	0	0
COc1ccc(C(CCN2CCCCC2)c2c(OC)cc(OC)c3c(-c4ccccc4)cc(=O)oc23)cc1 (stereo not given)	0	0	-	55	68	0	0	0	0	0
COc1ccc(C[C@H]2CN3C(=NC[C@H]3Cc3ccccc3)N2CCNC(=O)c2ccc(C)c(Br)c2)cc1	0	0	-	43	72	-	0	61	41	0	Apaf1 inh interf=0
OCCN1CCN(CC/C=C2/c3ccccc3Sc3ccc(Cl)cc32)CC1	0	0	-	43	74	0	0	60	0	0
O=C(C[C@H]1CC[C@H]2[C@@H](COC[C@H](O)CN2Cc2nccs2)O1)NCc1ccc(-c2ccccc2)cc1	0	-	-	-	-	0	-	-	-	-
COc1ccc(C(=O)Nc2ccc3c(c2)OC[C@H](C)N(C(C)=O)C[C@H](C)[C@H](OC)CN(C)C3=O)cc1	0	-	-	-	-	0	-	-	-	-
CCOC(=O)C1=C(c2ccccc2)NC(N)=NC1c1ccc(OCc2ccc(C(=O)OC)cc2)cc1 (stereo not given)	-	0	0	61	55	0	0	92	62	0	Apaf1 inh interf=0
CCC(C)[C@H]1CN=C(N)N1CCc1cc(C(F)(F)F)cc(C(F)(F)F)c1 (stereo not given in full)	0	0	-	57	79	0	0	46	0	0
NC1=NC[C@@H](CC2CCCCC2)N1CCc1cc(C(F)(F)F)cc(C(F)(F)F)c1	0	0	-	79	91	-	0	101	50	0	Apaf1 inh interf=0
CCN1CCN(CCc2nc3cc(NC(=O)COc4ccc(Cl)cc4)ccc3n2C)CC1	0	0	0	0	0	0	-	-	-	-
COc1cc(COC(C)=O)ccc1OC(C)=O	-	-	-	-	-	0	-	-	-	-
SMILES	RAD54 inh	Neddyl block	FID counter	Apaf-1 inh	UBC13 inh	RAD52 inh	Casp3 UBC13 ctr	UBC13 confirm	Apaf-1 inh conf	Rh110 interf inh	others
C[C@@H]1CN([C@H](C)CO)C(=O)c2cc(C3=CCCC3)cnc2O[C@@H]1CN(C)Cc1ccccc1C(=O)O	0	-	-	-	-	0	-	-	-	-
CCCCCCCCCC[N+](C)(C)CC/C=C1/c2ccccc2Sc2ccc(Cl)cc21	0	0	0	81	107	-	0	119	88	0	Apaf1 inh interf=0
O=C(Cc1ccccn1)N[C@@H]1CC[C@@H](CCn2cc(-c3ccccc3)nn2)O[C@@H]1CO	0	-	-	-	-	0	-	-	-	-
O=C(c1cc(-c2ccncc2)nc2ccc(Cl)cc12)N1CCN(Cc2ccc3c(c2)OCO3)CC1	-	0	0	0	0	0	-	-	-	-
CCOc1ccc(C(=O)Nc2sc3c(c2C(=O)OC)CC(C)(C)NC3(C)C)cc1	0	0	0	41	52	0	0	0	0	0
Cc1noc(/C=C/c2cccs2)c1S(=O)(=O)N1CCC(C(=O)NCCCN2CCC(C)CC2)CC1	-	0	0	40	49	0	0	0	0	0
C#CCOCCOCCOCCNc1nc(N2CCN(C(=O)[C@H]([C@@H](C)CC)n3cc(CCCCN)nn3)CC2)nc(N2CCN(C(=O)[C@H]([C@@H](C)CC)n3cc(CCCN=C(N)N)nn3)CC2)n1	0	0	-	46	53	0	0	48	0	0
COc1cccc2[nH]c(C(=O)NN)c(N)c12	-	0	0	0	0	0	-	-	-	-
O=C1C(Cl)=C(Nc2ccccc2)C(=O)c2ccccc21	0	0	0	-	-	0	-	-	-	-
COC(=O)C1=C(C)N(Cc2ccccc2)C(=NCCc2c[nH]c3ccccc23)N[C@H]1c1cccc(C(F)(F)F)c1	0	0	-	78	74	-	0	86	43	0	Apaf1 inh interf=0
Cc1cccc(-c2ccc3[nH]c4c(c3c2)CCN2C[C@@H]([C@H](C)O)[C@@H](N(C)C(=O)NC3CCCCC3)C[C@@H]42)c1	0	-	-	-	-	0	-	-	-	-
COc1cccc(C(=O)Nc2ccc3c(c2)OC[C@@H](C)N(C)C[C@@H](C)[C@H](OC)CN(C)C3=O)c1	0	-	-	-	-	0	-	-	-	-
